# Assay outcomes (PubChem BioAssay)
# Shown are actives, neighbours in structure and some others; about 2% of the full set was active somewhere.
# TAG inh = inhibitors of triacylglycerol accumulation; H9c2 cells, Nile Red lipid (TAG) fluorescence; cells loaded with 200 µM oleic acid; 230,000 tested, 0.66% active; inhibition, % at 12.5 µM; AID 651582;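 active = pattern-corrected inhibition of lipid staining of at least 50% with the nuclear-stain viability signal not falling by more than 50%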;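 also: 0% = DMSO wells and 100% = triacsin C control wells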
# GRK2 inh = inhibitors of human GRK2 displacing RNA aptamer. P25098. bead flow cytometry, FAM-aptamer displacement from GRK2. inhibition of aptamer binding, % at 10 µM. 330,000 tested, 0.59% active. AID 488847;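 active = inhibition of aptamer binding above 40%, roughly 3 SD of noise, on plates passing a quality check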;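 also: median bead fluorescence of bound FAM aptamer so fluorescent compounds give negative values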
# Target sequence (P25098 whole entry, looked up): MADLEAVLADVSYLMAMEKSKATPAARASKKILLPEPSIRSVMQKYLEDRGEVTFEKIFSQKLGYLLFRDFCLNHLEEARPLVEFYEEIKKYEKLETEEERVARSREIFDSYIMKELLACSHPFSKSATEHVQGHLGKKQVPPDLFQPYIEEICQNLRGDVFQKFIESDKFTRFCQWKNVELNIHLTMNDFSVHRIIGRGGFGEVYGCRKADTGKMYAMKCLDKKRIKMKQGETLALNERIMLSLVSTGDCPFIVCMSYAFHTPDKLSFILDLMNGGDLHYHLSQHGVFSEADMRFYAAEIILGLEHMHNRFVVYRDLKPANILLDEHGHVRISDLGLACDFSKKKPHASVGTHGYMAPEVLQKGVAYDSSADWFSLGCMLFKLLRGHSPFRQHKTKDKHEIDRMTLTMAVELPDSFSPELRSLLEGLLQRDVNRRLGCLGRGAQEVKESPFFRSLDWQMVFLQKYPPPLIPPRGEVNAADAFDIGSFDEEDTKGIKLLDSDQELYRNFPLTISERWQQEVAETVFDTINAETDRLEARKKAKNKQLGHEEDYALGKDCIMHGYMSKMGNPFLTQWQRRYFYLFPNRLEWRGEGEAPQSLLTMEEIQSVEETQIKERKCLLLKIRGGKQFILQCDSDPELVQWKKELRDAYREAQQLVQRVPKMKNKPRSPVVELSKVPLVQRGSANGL
# Lipid droplet = modulators of hepatic lipid droplet formation; AML12 mouse hepatocytes, oleate lipid droplets, BODIPY imaging; inhibition, % at 6.5 µM; 240,000 tested, 0.4% active; AID 1656;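 active = lipid droplet intensity inhibited by at least 50%, with more than 500 cells counted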
#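 Assay system: AML12 hepatocytes (mouse); Probe or stimulus: oleic acid at 100 µM to induce lipid droplet formation; Dosing: compound at 6.5 µM only; Schedule: compound with oleate, overnight; Detection: fluorescence imaging, 20x objective, two fields per well; Measure: % inhibition of lipid droplet signal.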
# NTR1 agonist = NTR1 (human) agonism; activation, % at 20 µM; NTR1-U2OS beta-arrestin-GFP spot imaging, agonist mode; P30989; 330,000 tested, 0.17% active;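 active = activation at or above 40% of the spot to cytoplasm intensity ratio, with at least 20 cells analyzed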;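 also: 0% = DMSO without peptide and 100% = 100 nM NTR1 peptide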
# B2AR ag = activates human beta-2 adrenergic receptor causing internalization | response, % (no concentration beside the values) | 340,000 tested, 0.43% active | AID 504454 | Am2.2-beta2AR cells, FAP receptor internalization, flow cytometry | P07550;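 active = response above a set limit, near 3 SD of response in nonfluorescent compounds, cut at about 42% in these data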
# Arr AP2 block = inhibitors of human beta-arrestin and AP2 interaction. FITC-arrestin peptide / GST-AP2 beads, flow cytometry; AP2 beta2 appendage carries R879A mutation. 340,000 tested, 0.31% active. AID 504490. inhibition, % at 10 µM;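 active = inhibition above a set limit, near 3 SD of compounds lacking own fluorescence, cut at about 54% in these data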;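 also: plate controls were DMSO wells for no effect and 5 µM unlabelled arrestin peptide for full effect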
#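 System: GST-AP2 R879A bound to glutathione beads, E. coli-expressed. Also added: 50 nM FITC-arrestin peptide. Schedule: compound with beads 12 min RT, then probe 1 h RT. Signal: bead flow cytometry, FITC channel. Read-out basis: percent response.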
# GRK2 CP1 = confirmation of human GRK2 inhibitors displacing RNA aptamer; 2,000 tested, 4% active; aptamer displacement, % at 10 µM; shares compounds with GRK2 inh; bead-bound GRK2, FAM-aptamer displacement, flow cytometry;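 active = aptamer displacement above 40%, near three times the noise of non-fluorescent compounds, on plates passing quality checks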;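 also: negative values mostly reflect intrinsic compound fluorescence rather than true enhancement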
# FAM quench CP1 = quenches fluorescent RNA aptamer, GRK2 hit artifact; Carboxyfluorescein RNA aptamer on beads, flow cytometry quenching; active compounds read low; fluorescence response (% of DMSO), % at 10 µM; 2,000 tested, under 10 active; shares compounds with GRK2 inh;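 active = compounds that quench the bead-bound fluorescent RNA probe, cutting fluorescence to under half of the solvent control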;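 also: counterscreen run without GRK2 so only probe quenching by compound is measured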
# GRK2 confirm 2 = confirmation of human GRK2 inhibitors binding RNA aptamer site. shares compounds with GRK2 inh. bead-bound GRK2, FAM-aptamer displacement, flow cytometry. inhibition of aptamer binding, % at 10 µM. 360 tested, under 10 active. AID 504782;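 active = inhibition of aptamer binding above 40%, about triple the noise seen with nonglowing compounds, on plates passing quality control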;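 also: negative values mostly come from compounds that fluoresce themselves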
# FAM quench CP2 = counter-screen for GRK2 binding hits: quenchers of fluorescent RNA aptamer; shares compounds with GRK2 inh; carboxyfluorescein RNA aptamer beads, flow cytometry quenching; active compounds read low; fluorescence response vs DMSO, % at 10 µM; 360 tested, under 10 active; AID 588494;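 active = response vs DMSO under 50%, meaning signal dropped by over half, treated as fluorescence quencher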;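 also: labelled aptamer on streptavidin beads without GRK2 as a quench counter-screen; 100% = bead fluorescence of DMSO wells and lower means quenching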
# * = called active by the depositor; · = no result shown.
SMILES,TAG inh,GRK2 inh,Lipid droplet,NTR1 agonist,B2AR ag,Arr AP2 block,GRK2 CP1,FAM quench CP1,others
CCN(C(=O)CN1CCc2ccccc21)c1c(N)n(Cc2ccccc2)c(=O)[nH]c1=O,5.3,0.0,2.5,0.1,15.4,8.2,-1.0,98.7,
CCCCc1nnc(NC(=O)CCS(=O)(=O)c2ccc(C)cc2)s1,-10.3,1.0,·,0.9,5.6,-7.7,-0.7,106.9,
O=C(NCc1ccccn1)C1CCN(Cc2cnn(-c3ccccc3)c2-n2cccc2)CC1,·,0.0,-7.0,-0.7,2.7,2.4,1.9,95.3,
CC(=O)N(C(C)=O)c1ccc2nc(C)[nH]c(=O)c2c1,·,0.0,7.0,2.2,-1.0,1.9,·,·,
Cc1ccc(C)c(OCC(=O)N(C)CC(=O)Nc2ccc(Cl)c(C(F)(F)F)c2)c1,26.1,79.0*,·,4.9,4.9,-2.0,0.0,103.3,
CCn1c(CNC(=O)C(C)(C)C)nc2ccccc21,5.4,0.0,·,-0.8,7.7,0.8,·,·,
CC1CC(C)CN(S(=O)(=O)CC23CCC(CC2=O)C3(C)C)C1 (configuration not stated),·,2.0,-63.4,-0.2,4.0,4.3,·,·,
O=C(Cc1ccccc1)Nc1ccc(NC(=O)c2ccccc2)nc1,·,41.0*,8.1,1.3,-11.2,-11.1,·,·,GRK2 confirm 2=7.6;FAM quench CP2=101.0
NS(=O)(=O)c1ccc(N2N=C(c3ccccc3)CC2c2cccc(F)c2)cc1 (configuration not stated),·,0.0,-6.9,·,3.3,4.7,·,·,
Cc1cccc(C(=O)Oc2ccc(/C=N/NC(=O)c3ccccc3O)cc2)c1,·,0.0,-7.1,21.8,12.1,6.5,·,·,
COc1cc2c3c(c1OC)C1(C=CC(=O)C=C1)CC3N(C(=O)c1ccccc1)CC2 (configuration not stated),·,70.0*,·,0.5,-0.3,5.1,3.1,97.7,
CS(=O)(=O)N(CC(=O)N/N=C/c1ccccc1C(=O)O)c1cccc(Cl)c1Cl,-3.1,0.0,-2.2,0.9,9.6,3.0,·,·,
O=C(COc1cccc(F)c1)NNC(=O)Cc1ccc(S(=O)(=O)N2CCOCC2)s1,-7.8,46.0*,·,0.7,-3.2,4.8,-0.1,94.8,
CCOC(=O)Cc1nnc(Nc2cccc(C)c2)c2ccccc12,-7.8,92.0*,-3.4,-0.2,15.3,-1.1,11.0,132.7,
CCN(CC(=O)NCc1ccc(F)cc1)C(=O)C(C)Oc1cccc(Cl)c1 (configuration not stated),-2.4,79.0*,·,-0.6,-5.8,-8.2,-1.5,101.5,
O=C(CN1CCN(S(=O)(=O)c2cccs2)CC1)NCC1CCCCC1,-13.8,0.0,·,0.2,-5.4,-13.2,·,·,
CN(CC(=O)Nc1ccccc1C(F)(F)F)C(=O)c1ccc(N2C(=O)CCC2=O)cc1,-11.4,0.0,·,0.2,5.1,2.0,·,·,
Cc1ccc(CNC(=O)CCC2CCCN(C(=O)c3ccc4c(c3)OCO4)C2)o1 (configuration not stated),-9.3,45.0*,-1.6,1.2,7.6,-9.6,-1.8,93.1,
CCCS(=O)(=O)NC(=O)C1(C)CCCN(C(=O)c2oc3ccccc3c2C)C1 (configuration not stated),-3.2,·,·,·,·,·,·,·,
O=C(/C=C/c1cccc(Cl)c1)Nc1ncccn1,·,2.0,2.0,-0.5,-10.0,-2.8,·,·,
COc1ccccc1NC(=O)c1cc2c(s1)-c1ccccc1S(=O)(=O)C2,12.9,0.0,0.7,0.8,16.7,-0.4,·,·,
COc1ccc(NC(=O)Nc2sc(=S)n(C)c2C)cc1,-19.9,98.0*,12.3,-0.2,-1.3,·,-3.2,95.7,
CC(=O)Nc1cccc(Oc2nc(-c3ccccn3)nc3ccccc23)c1,23.6,0.0,12.4,0.0,-16.5,-2.7,·,·,
CCC(=O)Nc1cccc(C2=NOC3(C2)C[C@H](C(N)=O)N(C(=O)CC#N)C3)c1 (some centres not stated),12.2,0.0,-12.5,2.6,-3.0,-2.4,·,·,GRK2 confirm 2=-34.7;FAM quench CP2=101.0
COc1ccc2[nH]c3c(=O)n(/N=C/c4ccc(OC)c(CN5CCCC5)c4)c(C)nc3c2c1,15.3,59.0*,-39.3,0.2,18.5,4.2,-43.2,101.0,
SMILES,TAG inh,GRK2 inh,Lipid droplet,NTR1 agonist,B2AR ag,Arr AP2 block,GRK2 CP1,FAM quench CP1,others
COc1ccc(N(CC(=O)NC2CCCC2)S(=O)(=O)c2c(C)[nH]c(=O)[nH]c2=O)cc1,17.9,23.0,·,-1.7,6.2,8.1,3.7,97.2,
O=C(Nc1nc2c(ccc3ccccc32)s1)c1ccco1,19.4,0.0,·,4.8,2.7,26.0,·,·,GRK2 confirm 2=4.8;FAM quench CP2=101.0
O=C(O)C(F)=C1c2ccccc2-c2ccccc21,-4.3,·,·,-0.5,-0.5,-14.3,·,·,
CC(=O)Nc1cccc(-n2nnc(SCC(=O)Nc3ccc(F)c(Cl)c3)n2)c1,-3.9,86.0*,-4.2,2.8,2.6,1.7,0.9,98.9,
CC(=O)Oc1ccc2ccc(=O)oc2c1,·,80.0*,-1.9,0.0,-2.7,-1.7,-1.5,99.5,
CSCc1cc(N(C)C)nc(SCc2ccc(Cl)c(Cl)c2)n1,·,76.0*,·,1.7,-9.5,6.4,0.7,55.4,
COc1ccc(S(=O)(=O)CCC(=O)Nc2ccc(OC)cc2OC)cc1,·,4.0,-3.0,0.3,2.6,16.1,·,·,GRK2 confirm 2=-6.7;FAM quench CP2=102.0
O=C(O)c1ccc(Nc2nc3ccccc3nc2NS(=O)(=O)c2cccs2)cc1,·,94.0*,-4.4,0.3,3.1,20.4,-7.5,96.2,
O=C(CSc1ncnc2c1nnn2-c1ccc(F)cc1)NCC1CCCO1 (configuration not stated),-2.4,0.0,·,3.8,1.3,21.7,·,·,
O=C(Nc1nc(-c2cccs2)cs1)c1ccc(S(=O)(=O)N2CCCC2)cc1,·,19.0,·,11.3,13.9,9.7,-1.2,98.7,
C/C(=N\NC(=O)c1cccc(S(=O)(=O)N2CCCC2)c1)c1ccc(F)cc1,9.1,0.0,·,-0.3,5.8,-1.4,·,·,
COc1ccc(N2C(=O)C(CC(=O)Nc3ccc(F)cc3)N(CCc3ccc(OC)c(OC)c3)C2=O)cc1 (configuration not stated),6.6,0.0,3.1,1.9,1.1,7.6,·,·,
CCOC(=O)N1CCC(NC(=S)Nc2ccc3nc(N4CCN(C)CC4)cc(C)c3c2)CC1,8.1,0.0,-31.3,0.1,-1.5,-9.2,·,·,
O=S(=O)(NCC1CCCO1)c1ccc(Cl)nc1 (configuration not stated),1.2,1.0,-7.8,0.2,-5.8,-16.9,·,·,
